Results of several laboratories.
Lines come from different studies, so protocols differ.
Organism: Mycobacterium tuberculosis
Effect on: microbial growth

SMILES	technique	strain	time	MIC
COC(=O)c1cc(-c2cccc(NC(=O)Nc3cc(Cl)ccc3Cl)c2)on1		ATCC27294 H37RV	7 days	2 µg/mL
NNC(=O)c1ccncc1		ATCC27294 H37RV		0.05 µg/mL
CN[C@H](CC(C)C)C(=O)N[C@H]1C(=O)N[C@@H](CC(N)=O)C(=O)N[C@H]2C(=O)N[C@H]3C(=O)N[C@H](C(=O)N[C@H](C(=O)O)c4cc(O)cc(O)c4-c4cc3ccc4O)[C@H](O)c3ccc(c(Cl)c3)Oc3cc2cc(c3O[C@@H]2O[C@H](CO)[C@@H](O)[C@H](O)[C@H]2O[C@H]2C[C@](C)(N)[C@H](O)[C@H](C)O2)Oc2ccc(cc2Cl)[C@H]1O		H37RV	14 days	12.5 µg/mL
COC(=O)c1cc(-c2cccc(NC(=S)Nc3ccc(F)cc3)c2)on1		ATCC27294 H37RV	7 days	4 µg/mL
Cc1ccc(C)n1-c1ccc(-c2nnc(-c3ccc(N(C)C)cc3)[nH]2)cc1	broth dilution	H37RV	21 days	16 µg/mL
O=C1C(=NNc2nc(-c3ccccc3)cs2)C(N=Cc2ccc([N+](=O)[O-])cc2)=NN1c1ccccc1	resazurin	H37RV		25 µg/mL
Cc1cc(=O)[nH]n1C(=O)c1ccc(-n2c(C)ccc2C)cc1	broth dilution	H37RV	21 days	2 µg/mL
C=C[C@@H](O)C#CC#C[C@@H](O)/C=C\CCCCCCC	resazurin	ATCC35801 ERDMAN	7 days	6 µg/mL
O=C(CNS(=O)(=O)c1ccc([N+](=O)[O-])cc1)N1CCN(C(c2ccc(F)cc2)c2ccc(F)cc2)CC1		ATCC27294 H37RV		25 µg/mL
CN(CC[C@H](N)CC(=O)N[C@H]1C=C[C@H](n2ccc(N)nc2=O)O[C@@H]1C(=O)O)C(=N)N		H37RA		> 50 µM
COC(=O)c1cc(-c2ccc(OC)c(NC(=O)Nc3ccc(Cl)c(Cl)c3)c2)on1		ATCC27294 H37RV	7 days	8 µg/mL
Cc1ccc2nc(C)c(C(=O)NCc3ccc(S(F)(F)(F)(F)F)cc3)n2c1		H37RV	5 days	0.014 µM
CCC1CCC2(CC1)SC(C)C(=O)N2NC(=O)c1[nH]c2ccc(Cl)cc2c1-c1ccccc1 (stereo not shown)		ATCC27294 H37RV		1000 µM
CO[C@H]1/C=C/O[C@@]2(C)Oc3c(C)c(O)c4c(O)c(c(/C=N/N5CCN(C)CC5)c(O)c4c3C2=O)NC(=O)/C(C)=C\C=C\[C@H](C)[C@H](O)[C@@H](C)[C@@H](O)[C@@H](C)[C@H](OC(C)=O)[C@@H]1C	resazurin	H37RV	14 days	0.075 µM
CO[C@H]1/C=C/O[C@@]2(C)Oc3c(C)c(O)c4c(O)c(c(/C=N/N5CCN(C)CC5)c(O)c4c3C2=O)NC(=O)/C(C)=C\C=C\[C@H](C)[C@H](O)[C@@H](C)[C@@H](O)[C@@H](C)[C@H](OC(C)=O)[C@@H]1C		W4		0.016 µM
CO[C@H]1/C=C/O[C@@]2(C)Oc3c(C)c(O)c4c(O)c(c(/C=N/N5CCN(C)CC5)c(O)c4c3C2=O)NC(=O)/C(C)=C\C=C\[C@H](C)[C@H](O)[C@@H](C)[C@@H](O)[C@@H](C)[C@H](OC(C)=O)[C@@H]1C		H37RV	5 days	0.003 µM
CO[C@H]1/C=C/O[C@@]2(C)Oc3c(C)c(O)c4c(O)c(c(/C=N/N5CCN(C)CC5)c(O)c4c3C2=O)NC(=O)/C(C)=C\C=C\[C@H](C)[C@H](O)[C@@H](C)[C@@H](O)[C@@H](C)[C@H](OC(C)=O)[C@@H]1C		ATCC27294 H37RV	8 days	0.06 µg/mL
OCN(CO)c1nc(N(CO)CO)nc(N(CO)CO)n1		H37RV	7 days	8 to 16 µg/mL
COC(=O)c1cc(-c2cccc(NC(=S)Nc3ccc([N+](=O)[O-])cc3)c2)on1		ATCC27294 H37RV	7 days	2 µg/mL
O=C1COCCN1c1ccc(CO[C@@H]2COc3nc([N+](=O)[O-])cn3C2)cc1F		H37RV		0.4 to 0.8 µg/mL
CC1CCC2(CC1)SCC(=O)N2NC(=O)c1[nH]c2ccc(Cl)cc2c1-c1ccccc1 (stereo not shown)		ATCC27294 H37RV		31 µM
COc1nc2ccc(Br)cc2cc1[C@@H](c1ccccc1)[C@@](O)(CCN(C)C)c1cccc2ccccc12	resazurin	H37RV	7 days	0.17 µM

SMILES	technique	strain	time	MIC
Cc1cn2c(C(=O)NCc3ccc(S(F)(F)(F)(F)F)cc3)c(C)nc2s1		H37RV	5 days	0.4 µM
C[C@@H]1CN(CC2CCCCC2)C[C@H](C)N1c1nc(=O)c2cc(C(F)(F)F)cc(C#N)c2s1	resazurin	H37RV		> 2 µM
COC(=O)c1cc(-c2cccc(NC(=O)Nc3cccc(C#N)c3)c2)on1		ATCC27294 H37RV	7 days	16 µg/mL
NC(=O)c1cnccn1	resazurin	H37RV		3.12 µg/mL
COC(=O)c1cc(-c2cccc(NC(=S)Nc3ccc(Cl)cc3)c2)on1		ATCC27294 H37RV	7 days	1 µg/mL
CC[C@@H](CO)NCCN[C@@H](CC)CO		H37RV		5 µg/mL
CO[C@@H]1[C@@H](OC(N)=O)[C@@H](O)[C@H](Oc2ccc3c(O)c(NC(=O)c4ccc(O)c(CC=C(C)C)c4)c(=O)oc3c2C)OC1(C)C	resazurin	H37RA	14 days	8 µg/mL
Cc1c(Cc2cccc(Cl)c2)c(=O)n2c([nH]c3ccccc32)c1C#N	broth dilution	H37RV		> 128 µg/mL
CC(C)[C@H]1CO[C@]23CCN(Cc4ccc(C(F)(F)F)cc4)C[C@H]2CCC(=O)N13		H37RV	7 days	0.16 µM
COC1C(O)C(n2ccc(=O)[nH]c2=O)OC1C(OC1OC(C(=O)Nc2ccc(F)c(F)c2)=CC(O)C1O)C(N)=O (stereo not shown)	resazurin	H37RV		1.56 µg/mL
COc1cccc(C=NC2=NN(c3ccccc3)C(=O)C2=NNc2nc(-c3ccccc3)cs2)c1	resazurin	H37RV		12.5 µg/mL
CO[C@H]1/C=C/O[C@@]2(C)Oc3c(C)c(O)c4c(O)c(c(/C=N/N5CCN(C)CC5)c(O)c4c3C2=O)NC(=O)/C(C)=C\C=C\[C@H](C)[C@H](O)[C@@H](C)[C@@H](O)[C@@H](C)[C@H](OC(C)=O)[C@@H]1C				0.02 µg/mL
CC(=O)O[C@H]1C[C@@]2(C)[C@@H](C[C@@H](O)[C@H]3[C@@]4(C)CC[C@@H](O)[C@@H](C)[C@@H]4CC[C@@]32C)/C1=C(\CCC=C(C)C)C(=O)O	resazurin	H37RA	14 days	4 µg/mL
COC(=O)c1cc(-c2cccc(NC(=S)Nc3cccc(Cl)c3)c2)on1		ATCC27294 H37RV	7 days	4 µg/mL
O=C1NN=C(N=Cc2ccccc2O)C1=NNn1c(-c2ccccc2)nc2ccccc2c1=O	resazurin	H37RV		13.8 µM
CC1SC2(CCCCC2)N(NC(=O)c2[nH]c3ccc(Cl)cc3c2-c2ccccc2)C1=O (stereo not shown)		ATCC27294 H37RV		250 µM
Cc1cc(C)n(C(=O)c2ccc(-n3c(C)ccc3C)cc2)n1	broth dilution	H37RV	21 days	8 µg/mL
COC(=O)c1cc(-c2cccc(NC(=S)Nc3ccc(OC)cc3)c2)on1		ATCC27294 H37RV	7 days	2 µg/mL
O=C1C(=NNc2nc(-c3ccccc3)cs2)C(N=Cc2cccc(Cl)c2)=NN1c1ccccc1	resazurin	H37RV		6.25 µg/mL
CO[C@H]1/C=C/O[C@@]2(C)Oc3c(C)c(O)c4c(O)c(c(/C=N/N5CCN(C)CC5)c(O)c4c3C2=O)NC(=O)/C(C)=C\C=C\[C@H](C)[C@H](O)[C@@H](C)[C@@H](O)[C@@H](C)[C@H](OC(C)=O)[C@@H]1C	resazurin	H37RA	14 days	0.06 µg/mL
Cc1c(Cc2ccc(Cl)c(Cl)c2)c(=O)n2c([nH]c3ccccc32)c1C#N	broth dilution	H37RV		0.5 µg/mL
